From ChEMBL document CHEMBL1123397, “Antiarrhythmic activity of 17 beta-aminoestratrienes. Comparison of 3-ols and 3-acetates with the corresponding 3-(3-amino-2-hydroxypropyl) ethers” (1986)
Converted amounts (≈) assume the structure as drawn.

Assays:
Rattus norvegicus [1] = test: Effective dose that antagonized arrhythmias evoked by coronary artery ligation in the rat was measured at 5 mg/kg dose; format: functional
Rattus norvegicus [2] = test: Effect on heart rate after isoprenaline induced tachycardia in the anesthetized rat at 5 mg/kg dose; format: functional
Outline: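 Same ligation protocol in anaesthetised male Wistar rats. Heart rate was taken from the lead II ECG at three points: just before i.v. drug or vehicle, 14 min after it (just before isoprenaline 10 μg/kg), and 1 min after isoprenaline. Pre vs post rates and isoprenaline responses vs controls were compared by Student's t test. Mean ± SEM of 7-12 observations.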

Rattus norvegicus [3] = test: Effect on heart rate before isoprenaline induced tachycardia in the anesthetized rat at 5 mg/kg dose; format: functional
Outline: (§1)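 Test drug or vehicle was given i.v., and isoprenaline (10 µg/kg) 14 min later. Heart rate was read from the lead II ECG just before drug, at 14 min (pre-isoprenaline) and 1 min after isoprenaline. Compared by Student's t test; 7–12 animals per group; mean ± SEM.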

Rattus norvegicus [4] = test: Effect on heart rate on 1 min post isoprenaline induced tachycardia in the anesthetized rat at 5.0 mg/kg dose.; format: functional; outline: as §1
Rattus norvegicus [5] = test: Compound was tested for antagonism of Ventricular Fibrilloflutter (VF) evoked by coronary artery ligation in the rat measured at 10 mg/kg dose; format: functional, Heart
Outline: (§2)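 Male Wistar rats, anaesthetised and artificially ventilated, with left thoracotomy; silk suture under main left coronary artery. After stabilization, test drug or vehicle i.v.; 14 min later isoprenaline 10 μg/kg; 1 min after that the ligature was tightened and VF incidence recorded over 30 min. Carotid pressure and lead II ECG monitored continuously. 7-12 animals per group.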

Rattus norvegicus [6] = test: Antagonism of Ventricular Fibrilloflutter (VF) evoked by coronary artery ligation in the rat measured at 2 mg/kg dose; format: functional, Heart; outline: as §2
Rattus norvegicus [7] = test: Compound was tested for antagonism of Ventricular Fibrilloflutter (VF) evoked by coronary artery ligation in the rat measured at 5 mg/kg dose; format: functional, Heart; outline: as §2
Rattus norvegicus [8] = test: Mean change in heart rate recorded 14 min after the administration of compound.; format: functional; outline: as §1
Rattus norvegicus [9] = organism: Rattus norvegicus; test: Maximum increase in heart rate evoked by isoprenaline.; format: functional; outline: as §1
Cavia porcellus [10] = organism: Cavia porcellus; test: Compound was tested for antiarrhythmic activity expressed as action potential height (AP) in guinea pig atria at 1(ug/mL) concentration; format: functional, Heart
Outline: (§3)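 Guinea pig left atria pinned in a recording chamber, superfused with carbogen-gassed Krebs solution at 35 ± 0.5 °C and electrically stimulated. Transmembrane action potentials were recorded with conventional microelectrodes, giving RMP, AP height, APD50, APD90 and maximum rate of depolarization. Values are mean ± SEM from n cells across five preparations.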

Cavia porcellus [11] = organism: Cavia porcellus; test: Compound was tested for antiarrhythmic activity expressed as action potential height (AP) in guinea pig atria at 2(ug/mL) concentration; format: functional, Heart; outline: as §3
Cavia porcellus [12] = organism: Cavia porcellus; test: Compound was tested for antiarrhythmic activity (time taken to reach 50% repolarization) in guinea pig atria at 1(ug/mL) concentration; format: functional, Heart; outline: as §3
Cavia porcellus [13] = organism: Cavia porcellus; test: Compound was tested for antiarrhythmic activity (time taken to reach 50% repolarization) in guinea pig atria at 2(ug/mL) concentration; format: functional, Heart; outline: as §3
Cavia porcellus [14] = organism: Cavia porcellus; test: Compound was tested for antiarrhythmic activity (time taken to reach 50% repolarization) in guinea pig atria at 4(ug/mL) concentration; format: functional, Heart; outline: as §3
Cavia porcellus [15] = organism: Cavia porcellus; test: Compound was tested for antiarrhythmic activity (time taken to reach 90% repolarization) in guinea pig atria at 1(ug/mL) concentration; format: functional, Heart; outline: as §3
Cavia porcellus [16] = organism: Cavia porcellus; test: Compound was tested for antiarrhythmic activity (time taken to reach 90% repolarization) in guinea pig atria at 2(ug/mL) concentration; format: functional, Heart; outline: as §3
Cavia porcellus [17] = organism: Cavia porcellus; test: Compound was tested for antiarrhythmic activity (time taken to reach 90% repolarization) in guinea pig atria at 4(ug/mL) concentration; format: functional, Heart; outline: as §3
Cavia porcellus [18] = organism: Cavia porcellus; test: Compound was tested for antiarrhythmic activity expressed as action potential height (AP) in guinea pig atria at 4(ug/mL) concentration; format: functional, Heart; outline: as §3
Cavia porcellus [19] = organism: Cavia porcellus; test: Compound was tested for antiarrhythmic activity (maximum rate of phase 0 depolarization- MRD) in guinea pig atria at 1(ug/mL) concentration; format: functional, Heart; outline: as §3
Cavia porcellus [20] = organism: Cavia porcellus; test: Compound was tested for antiarrhythmic activity (maximum rate of phase 0 depolarization- MRD) in guinea pig atria at 2(ug/mL) concentration; format: functional, Heart; outline: as §3
Cavia porcellus [21] = organism: Cavia porcellus; test: Compound was tested for antiarrhythmic activity (maximum rate of phase 0 depolarization- MRD) in guinea pig atria at 4(ug/mL) concentration; format: functional, Heart; outline: as §3
Cavia porcellus [22] = organism: Cavia porcellus; test: Compound was tested for antiarrhythmic activity expressed as resting membrane potential (RMP) in guinea pig atria at 1(ug/mL) concentration; format: functional; conditions: Heart; outline: as §3
Cavia porcellus [23] = organism: Cavia porcellus; test: Compound was tested for antiarrhythmic activity expressed as resting membrane potential (RMP) in guinea pig atria at 2(ug/mL) concentration; format: functional; conditions: Heart; outline: as §3
Cavia porcellus [24] = organism: Cavia porcellus; test: Compound was tested for antiarrhythmic activity expressed as resting membrane potential (RMP) in guinea pig atria at 4(ug/mL) concentration; format: functional; conditions: Heart; outline: as §3
Cavia porcellus [25] = organism: Cavia porcellus; test: Concentration required to reduce maximum following frequencu (MFF) of isolated guinea pig atria by 25%; format: functional
Outline: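 Guinea pig left atria in an organ bath of Krebs solution at 35 °C, gassed with carbogen, electrically driven, isometric contractions recorded. Drugs added cumulatively; maximum following frequency determined 6 min after each concentration. Concentration reducing MFF by 25% (EC25) calculated from six preparations.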

Mus musculus = organism: Mus musculus; test: ED 50 value against aconitine-induced arrhythmias in mice; format: functional
Outline: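 Anaesthetised mice were given test compound intraperitoneally, then aconitine intravenously to induce arrhythmia. At least three doses were tested in separate groups (n = 6-10). ED50 is the dose raising the arrhythmogenic aconitine dose 50% above the control requirement.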

Rattus norvegicus [26] = test: Effect dose of compound that antagonized arrhythmias evoked by coronary artery ligation in the rat was measured at 0.05 mg/kg dose; format: functional; outline: as §2
Rattus norvegicus [27] = test: Compound was tested for antagonism of Ventricular Fibrilloflutter (VF) evoked by coronary artery ligation in the rat measured at 0.05 mg/kg dose; format: functional, Heart; outline: as §2
Rattus norvegicus [28] = test: Compound was tested for antagonism of Ventricular Fibrilloflutter (VF) evoked by coronary artery ligation in the rat measured at 0.1 mg/kg dose; format: functional, Heart; outline: as §2
Rattus norvegicus [29] = test: Compound was tested for antagonism of Ventricular Fibrilloflutter (VF) evoked by coronary artery ligation in the rat measured at 0.02 mg/kg dose; format: functional, Heart; outline: as §2

CC(=O)Nc1ccc(OCC(O)CNC(C)C)cc1 (stereo not given) [PRACTOLOL]
ED50 (Rattus norvegicus [1]): 5.6 mg/kg | Heart rate (Rattus norvegicus [2]): 351 beats min-1 | Heart rate (Rattus norvegicus [3]): 459 beats min-1 | Heart rate (Rattus norvegicus [4]): 377 beats min-1 | VF (Rattus norvegicus [5]): 29% | VF (Rattus norvegicus [6]): 80% | VF (Rattus norvegicus [7]): 43% | Change (Rattus norvegicus [8]): -23.5% | Increase (Rattus norvegicus [9]): 7.4%

CNC1[C@H](O)C[C@H]2[C@@H]3CCc4cc(O)ccc4[C@H]3CC[C@]12C (stereo not given in full)
AP (Cavia porcellus [10]): 85.8 mV | AP (Cavia porcellus [11]): 86.3 mV | APD50 (Cavia porcellus [12]): 49.2 ms | APD50 (Cavia porcellus [13]): 45.5 ms | APD50 (Cavia porcellus [14]): 44.5 ms | APD90 (Cavia porcellus [15]): 83.6 ms | APD90 (Cavia porcellus [16]): 80.2 ms | APD90 (Cavia porcellus [17]): 80.6 ms | AP (Cavia porcellus [18]): 81.5 mV | MRD (Cavia porcellus [19]): 98.4 V s-1 | MRD (Cavia porcellus [20]): 86.5 V s-1 | MRD (Cavia porcellus [21]): 62.4 V s-1 | RMP (Cavia porcellus [22]): 72.8 mV | RMP (Cavia porcellus [23]): 75.8 mV | RMP (Cavia porcellus [24]): 72.1 mV | EC25 (Cavia porcellus [25]): 1.67 µg/mL (≈ 5.54 µM) | ED50 (Mus musculus): 5.9 mg/kg | ED50 (Rattus norvegicus [26]): 0.04 mg/kg | VF (Rattus norvegicus [27]): 33% | VF (Rattus norvegicus [28]): 17% | VF (Rattus norvegicus [29]): 83%
